In ChEMBL document CHEMBL1144382, “Discovery and optimisation of potent, selective, ethanolamine inhibitors of bacterial phenylalanyl tRNA synthetase” (Bioorg Med Chem Lett, 2005):

Columns and labels:
[1] = molecular target: T1, Phenylalanine--tRNA ligase alpha subunit (Staphylococcus aureus, UniProt P68849); test: Inhibitory concentration against Staphylococcus aureus Phenylalanyl-tRNA synthetase
T1 sequence (P68849 whole entry): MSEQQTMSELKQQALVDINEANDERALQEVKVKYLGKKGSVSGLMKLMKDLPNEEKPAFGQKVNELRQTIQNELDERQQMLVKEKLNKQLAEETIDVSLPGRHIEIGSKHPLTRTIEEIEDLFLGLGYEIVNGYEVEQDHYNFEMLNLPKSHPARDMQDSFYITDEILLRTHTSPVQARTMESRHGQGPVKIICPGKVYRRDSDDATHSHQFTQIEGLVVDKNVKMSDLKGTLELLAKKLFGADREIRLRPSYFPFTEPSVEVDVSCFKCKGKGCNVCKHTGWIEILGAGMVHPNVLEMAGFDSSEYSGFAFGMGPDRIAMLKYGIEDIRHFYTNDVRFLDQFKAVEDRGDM
Summary of the method: (§1)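 Recombinant bacterial FRS (S. aureus WCUH29 enzyme cloned and overexpressed in E. coli; S. pneumoniae and H. influenzae enzymes overexpressed and purified the same way). IC50 from the full aminoacylation reaction with SPA read-out. Phenylalanine was held at the Km of each enzyme.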

[2] = molecular target: T2, Phenylalanine--tRNA ligase alpha subunit (Haemophilus influenzae (strain ATCC 51907 / DSM 11121 / KW20 / Rd), UniProt P43819); test: Inhibitory concentration against Haemophilus influenzae Phenylalanyl-tRNA synthetase; summary of the method: as §1
T2 sequence (P43819 whole entry): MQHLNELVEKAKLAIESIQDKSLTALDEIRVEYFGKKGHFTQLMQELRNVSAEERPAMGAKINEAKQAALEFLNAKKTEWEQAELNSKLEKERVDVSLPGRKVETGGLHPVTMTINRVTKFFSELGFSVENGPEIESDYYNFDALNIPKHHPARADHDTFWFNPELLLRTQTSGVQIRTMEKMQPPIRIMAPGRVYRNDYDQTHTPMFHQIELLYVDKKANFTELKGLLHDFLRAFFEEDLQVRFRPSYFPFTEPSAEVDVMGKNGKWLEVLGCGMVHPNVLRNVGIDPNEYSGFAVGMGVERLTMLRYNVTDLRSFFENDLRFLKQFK

[3] = molecular target: T3, Phenylalanine--tRNA ligase alpha subunit (Streptococcus pneumoniae serotype 4 (strain ATCC BAA-334 / TIGR4), UniProt Q97S36); test: Inhibitory concentration against Streptococcus pneumoniae Phenylalanyl-tRNA synthetase; summary of the method: as §1
T3 sequence (Q97S36 whole entry): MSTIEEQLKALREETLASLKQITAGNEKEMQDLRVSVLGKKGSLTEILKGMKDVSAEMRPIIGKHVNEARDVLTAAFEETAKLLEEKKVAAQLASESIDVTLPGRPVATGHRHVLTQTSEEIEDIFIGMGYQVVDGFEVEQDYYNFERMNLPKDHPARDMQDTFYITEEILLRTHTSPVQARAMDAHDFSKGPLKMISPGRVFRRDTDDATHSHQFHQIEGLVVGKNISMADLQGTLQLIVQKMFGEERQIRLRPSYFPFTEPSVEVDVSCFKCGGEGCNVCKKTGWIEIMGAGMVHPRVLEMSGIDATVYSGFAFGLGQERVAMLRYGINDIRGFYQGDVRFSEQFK

[4] = molecular target: T1, Phenylalanine--tRNA ligase alpha subunit; test: Inhibitory concentration against […] Phenylalanyl-tRNA synthetase
Summary of the method: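 Recombinant S. aureus WCUH29 FRS, cloned and overexpressed in E. coli, then purified. IC50 measured in the full aminoacylation reaction with SPA readout. Phenylalanine set at the enzyme's Km.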

[5] = molecular target: T2, Phenylalanine--tRNA ligase alpha subunit; test: Inhibitory concentration against Haemophilus influenzae Phenylalanyl-tRNA synthetase; NI=no inhibition at 300 nM
Summary of the method: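 Recombinant FRS from the named species, overexpressed in E. coli and purified. IC50 measured in the full aminoacylation reaction with SPA readout. Phenylalanine set at the Km of each enzyme.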

[6] = molecular target: T4, Phenylalanine--tRNA ligase, mitochondrial (Rattus norvegicus, UniProt Q6AYQ3); test: Inhibitory concentration against Phenylalanyl-tRNA synthetase from rat liver
T4 sequence (Q6AYQ3 whole entry): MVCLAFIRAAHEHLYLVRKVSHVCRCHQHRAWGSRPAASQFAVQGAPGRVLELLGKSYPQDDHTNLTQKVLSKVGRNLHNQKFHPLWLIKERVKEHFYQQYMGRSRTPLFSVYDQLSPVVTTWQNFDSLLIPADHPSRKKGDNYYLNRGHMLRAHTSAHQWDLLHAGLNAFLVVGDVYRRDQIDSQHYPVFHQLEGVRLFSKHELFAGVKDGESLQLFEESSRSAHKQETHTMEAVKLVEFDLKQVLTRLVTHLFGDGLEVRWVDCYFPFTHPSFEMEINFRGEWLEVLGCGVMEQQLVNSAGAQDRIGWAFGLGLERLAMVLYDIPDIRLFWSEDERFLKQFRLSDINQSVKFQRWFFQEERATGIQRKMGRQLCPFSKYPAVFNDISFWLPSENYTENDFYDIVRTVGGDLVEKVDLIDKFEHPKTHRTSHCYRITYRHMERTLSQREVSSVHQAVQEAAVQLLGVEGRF
Summary of the method: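 Mammalian FRS isolated from rat liver; IC50 determined to assess selectivity against the bacterial enzyme.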

Row | Compound | IC50 [1] | further results
1 | NC(=O)COc1ccccc1CNCC(O)c1cc(Br)cs1 (stereo not given) | 42 nM | –
2 | CNC(=O)CNC(=O)CCOc1ccccc1CNCC(O)c1cc(Br)cs1 (stereo not given) | 36 nM | –
3 | O=C(O)c1ccccc1CNCC(O)c1cccc(C(F)(F)F)c1 (stereo not given) | 2500 nM | –
4 | CNC(=O)CNC(=O)COc1ccccc1CNCC(O)c1cc(Br)cs1 (stereo not given) | 120 nM | –
5 | OC(CNCc1ccccc1OCc1ccccc1)c1cccc(I)c1 (stereo not given) | 32 nM | –
6 | COCOc1ccccc1CNCC(O)c1cc(Br)cs1 (stereo not given) | 35 nM | –
7 | OC(CNCc1ccccc1Oc1ccccc1)c1cc(Br)cs1 (stereo not given) | 120 nM | –
8 | C=CCOc1ccccc1CNCC(O)c1cccc(C(F)(F)F)c1 (stereo not given) | 58 nM | –
9 | OC(CNCc1ccccc1OCCN1CCOCC1)c1cc(Br)cs1 (stereo not given) | 18 nM | –
10 | O=C1c2ccccc2C(=O)N1CCOc1ccccc1CNCC(O)c1cc(Br)cs1 (stereo not given) | 250 nM | –
11 | OCCOc1ccccc1CNC[C@H](O)c1cc(Br)cs1 | > 1000 nM | IC50 [2]: > 1000 nM; IC50 [3]: > 1000 nM
12 | COc1ccccc1CNCC(O)c1ccccc1C(F)(F)F (stereo not given) | > 10000 nM | –
13 | OCCOc1ccccc1CNCC(O)c1cc(Br)cs1 (stereo not given) | 8 nM | –
14 | OC(CNCc1ccccc1OC(F)F)c1cccc(C(F)(F)F)c1 (stereo not given) | 260 nM | –
15 | OC(CNCc1ccccc1OCc1ccccc1)c1cc(Br)cs1 (stereo not given) | 10 nM | IC50 [2]: 1500 nM; IC50 [3]: 280 nM
16 | CS(=O)(=O)c1ccc(COc2ccccc2CNCC(O)c2cc(Br)cs2)cc1 (stereo not given) | 26 nM | –
17 | NCCCCOc1ccccc1CNCC(O)c1cc(Br)cs1 (stereo not given) | 22 nM | –
18 | O=C(O)CCOc1ccccc1CNCC(O)c1cc(Br)cs1 (stereo not given) | 58 nM | –
19 | CN(CCO)C(=O)CCOc1ccccc1CNCC(O)c1cc(Br)cs1 (stereo not given) | 25 nM | –
20 | C=CCOc1ccccc1CNCC(O)c1cc(Br)cs1 (stereo not given) | 18 nM | –
21 | Oc1ccccc1CNCC(O)c1cccc(C(F)(F)F)c1 (stereo not given) | 100 nM | –
22 | COc1ccccc1CNCC(O)c1cccc(C(F)(F)F)c1 (stereo not given) | 160 nM | –
23 | OCCOc1ccccc1CNC[C@@H](O)c1cc(Br)cs1 | 3.7 nM | IC50 [2]: 56 nM; IC50 [3]: 190 nM
24 | NCCOc1ccccc1CNCC(O)c1cc(Br)cs1 (stereo not given) | 220 nM | –
25 | COc1ccccc1CNCC(O)c1cccc(OCc2ccccc2)c1 (stereo not given) | > 10000 nM | –

Row | Compound | IC50 [1] | further results
26 | N#CCOc1ccccc1CNCC(O)c1cc(Br)cs1 (stereo not given) | 49 nM | –
27 | O=C(O)CCCOc1ccccc1CNCC(O)c1cc(Br)cs1 (stereo not given) | 43 nM | –
28 | CCNC(=O)COc1ccccc1CNCC(O)c1cc(Br)cs1 (stereo not given) | 32 nM | –
29 | CN(CCO)C(=O)COc1ccccc1CNCC(O)c1cc(Br)cs1 (stereo not given) | 110 nM | –
30 | COc1ccccc1CNCC(O)c1cc(C(F)(F)F)ccc1C(F)(F)F (stereo not given) | > 10000 nM | –
31 | OC(CNCc1ccccc1OCc1cccnc1)c1cc(Br)cs1 (stereo not given) | 18 nM | –
32 | OCc1cccc(C(O)CNCc2ccccc2OCc2ccccc2)c1 (stereo not given) | 570 nM | –
33 | OC(CNCc1ccccc1OCc1ccccc1)c1cccc(Cl)c1 (stereo not given) | 31 nM | –
34 | COc1ccccc1CNCC(O)c1cc(Br)cs1 (stereo not given) | 50 nM | –
35 | OC(CNCc1ccccc1)c1cccc(C(F)(F)F)c1 (stereo not given) | 160 nM | IC50 [4]: 160 nM; IC50 [5]: No inhibition
36 | OC(CNCc1ccccc1OCc1nc2ccccc2[nH]1)c1cc(Br)cs1 (stereo not given) | 26 nM | IC50 [2]: 150 nM; IC50 [3]: 250 nM
37 | OC(CNCc1ccccc1OCc1ccccc1)c1cc(C(F)(F)F)cc(C(F)(F)F)c1 (stereo not given) | > 10000 nM | –
38 | OC(CNCc1ccccc1OCc1ccncc1)c1cc(Br)cs1 (stereo not given) | 16 nM | IC50 [6]: 90000 nM
39 | CNC(=O)CNC(=O)CCCOc1ccccc1CNCC(O)c1cc(Br)cs1 (stereo not given) | 30 nM | –
40 | COc1ccccc1CNCC(O)c1ccc(C(F)(F)F)cc1 (stereo not given) | > 10000 nM | –
41 | COc1cccc(C(O)CNCc2ccccc2OCc2ccccc2)c1 (stereo not given) | 83 nM | –
42 | COc1ccccc1CNCC(O)c1cccc(C)c1 (stereo not given) | 110 nM | –
43 | CN(CCO)C(=O)CCCOc1ccccc1CNCC(O)c1cc(Br)cs1 (stereo not given) | 26 nM | –
44 | COc1ccccc1CNCC(O)c1cccc(Br)c1 (stereo not given) | 110 nM | –
45 | COc1ccccc1CNCC(O)c1cccc(OC(F)(F)F)c1 (stereo not given) | 190 nM | –
46 | OC(CNCc1ccccc1OCc1ccccn1)c1cc(Br)cs1 (stereo not given) | 43 nM | –
47 | Cc1ccccc1CNCC(O)c1cccc(C(F)(F)F)c1 (stereo not given) | 790 nM | –
48 | O=C1c2ccccc2C(=O)N1CCCCOc1ccccc1CNCC(O)c1cc(Br)cs1 (stereo not given) | 69 nM | –
49 | OC(CNCc1ccccc1OCc1ccccc1)c1cccc(C(F)(F)F)c1 (stereo not given) | 50 nM | –
